Reference: ChEMBL document CHEMBL3797143, “Novel S1P1 receptor agonists - Part 5: From amino-to alkoxy-pyridines” (Eur J Med Chem, 2016)

How the values were obtained:
[1] = tested on: Rattus norvegicus; test: Decrease in peripheral blood lymphocyte count in Wistar rat at 10 mg/kg administered via oral gavage measured after 48 hrs; assay type: functional; set-up: scale not given: the % may be the effect or the level left
Summary of the method: (§1)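 Male Wistar rats (RccHan:WIST) were given 10 mg/kg orally by gavage in vehicle containing 5% DMSO. Blood drawn by sublingual vein puncture under isoflurane before dosing and at the listed times after dosing. Lymphocytes counted on a haematology analyser. Results are % change from baseline, mean of 6-8 animals.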

[2] = tested on: Rattus norvegicus; test: Decrease in peripheral blood lymphocyte count in Wistar rat at 10 mg/kg administered via oral gavage measured after 3 hrs; assay type: functional; set-up: scale not given: the % may be the effect or the level left; summary of the method: as §1
[3] = biological target: Sphingosine 1-phosphate receptor 3 (Homo sapiens, UniProt Q99500); test: Agonist activity at human recombinant S1PR3 expressed in CHO cell membranes incubated for 30 mins by [35S]GTPgammaS binding assay in presence of GDP; assay type: functional
Sphingosine 1-phosphate receptor 3, sequence (Q99500 whole entry): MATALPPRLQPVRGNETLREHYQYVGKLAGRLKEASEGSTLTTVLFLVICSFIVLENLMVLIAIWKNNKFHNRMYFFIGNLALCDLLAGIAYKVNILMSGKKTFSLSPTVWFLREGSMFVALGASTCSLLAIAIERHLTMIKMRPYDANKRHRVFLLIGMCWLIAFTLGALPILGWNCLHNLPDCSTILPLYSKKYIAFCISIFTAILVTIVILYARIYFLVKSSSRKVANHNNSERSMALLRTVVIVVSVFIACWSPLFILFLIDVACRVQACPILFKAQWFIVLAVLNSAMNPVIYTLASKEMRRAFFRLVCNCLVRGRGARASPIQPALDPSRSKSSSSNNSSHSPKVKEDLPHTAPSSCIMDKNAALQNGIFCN
Summary of the method: (§2)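 Membranes from CHO cells expressing recombinant human S1P1 or S1P3. Compounds were preincubated with membranes for 30 min at room temperature. Reaction stopped by filtration, membrane-bound 35S-GTPγS counted. Geometric mean of ≥3 independent runs.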

[4] = biological target: Sphingosine 1-phosphate receptor 1 (Homo sapiens, UniProt P21453); test: Agonist activity at human recombinant S1PR1 expressed in CHO cell membranes incubated for 30 mins by [35S]GTPgammaS binding assay in presence of GDP; assay type: functional; summary of the method: as §2
Sphingosine 1-phosphate receptor 1, sequence (P21453 whole entry): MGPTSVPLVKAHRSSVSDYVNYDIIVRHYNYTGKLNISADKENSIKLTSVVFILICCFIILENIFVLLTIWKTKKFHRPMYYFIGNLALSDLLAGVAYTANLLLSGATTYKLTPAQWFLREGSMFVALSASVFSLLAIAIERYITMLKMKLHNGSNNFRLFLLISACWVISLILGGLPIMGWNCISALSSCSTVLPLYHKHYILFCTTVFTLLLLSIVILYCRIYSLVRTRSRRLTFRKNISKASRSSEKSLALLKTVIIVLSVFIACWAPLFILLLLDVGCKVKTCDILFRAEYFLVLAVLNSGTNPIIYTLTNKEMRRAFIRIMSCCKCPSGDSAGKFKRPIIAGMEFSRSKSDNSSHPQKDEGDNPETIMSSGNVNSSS

[5] = tested on: Rattus norvegicus; test: Time duration of maximum lymphocyte count reduction in Wistar rat at 10 mg/kg administered via oral gavage; assay type: functional
Summary of the method: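 Duration of action is the latest sampling time at which maximal lymphocyte-count reduction was still seen. Male Wistar rats received 10 mg/kg orally, and blood lymphocytes were counted before dosing and at 3, 6 and 24 h (later times in some cases). Mean of 6-8 animals.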

[6] = tested on: Rattus norvegicus; test: Decrease in peripheral blood lymphocyte count in Wistar rat at 10 mg/kg administered via oral gavage measured after 24 hrs; assay type: functional; set-up: scale not given: the % may be the effect or the level left; summary of the method: as §1
[7] = tested on: Rattus norvegicus; test: Decrease in peripheral blood lymphocyte count in Wistar rat at 10 mg/kg administered via oral gavage measured after 6 hrs; assay type: functional; set-up: scale not given: the % may be the effect or the level left; summary of the method: as §1
[8] = Plasma concentration in Wistar rat at 10 mg/kg administered via oral gavage measured after 72 hrs by LC-MS/MS analysis; assay type: ADME, organism-based
Summary of the method: (§3)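 Male Wistar rats received 10 mg/kg orally by gavage. Blood was drawn at the listed times into EDTA tubes, and plasma was prepared by centrifugation at 3000 g for 10 min at 4 °C. Limit of quantification 3 nM.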

[9] = Plasma concentration in Wistar rat at 10 mg/kg administered via oral gavage measured after 24 hrs by LC-MS/MS analysis; assay type: ADME, organism-based; summary of the method: as §3
[10] = Plasma concentration in Wistar rat at 10 mg/kg administered via oral gavage measured after 6 hrs by LC-MS/MS analysis; assay type: ADME, organism-based; summary of the method: as §3
[11] = Phototoxicity in Balb/c mouse 3T3 clone A31 cells assessed as AUC of UV spectra between 310 and 350 nm normalized to compound concentration at 0.05 to 100 uM preincubated for 1 hr followed by UVA irradiation measured after 24 hrs by neutral red uptake assay relative to control; assay type: functional
[12] = Plasma concentration in Wistar rat at 10 mg/kg administered via oral gavage measured after 3 hrs by LC-MS/MS analysis; assay type: ADME, organism-based; summary of the method: as §3
[13] = Half life in Wistar rat at 10 mg/kg administered via oral gavage by LC-MS/MS analysis; assay type: ADME, organism-based; details: in vivo
Summary of the method: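 Oral half-life was calculated from plasma concentrations measured in the lymphocyte-count study, in which male Wistar rats received 10 mg/kg orally. Plasma was prepared from EDTA blood by centrifugation at 3000 g for 10 min at 4 °C.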

[14] = Phototoxicity in Balb/c mouse 3T3 clone A31 cells assessed as inhibition of cell viability measured as photo irritancy factor at 0.05 to 100 uM preincubated for 1 hr followed by UVA irradiation measured after 24 hrs by neutral red uptake assay relative to control; assay type: functional
[15] = tested on: Rattus norvegicus; test: Decrease in peripheral blood lymphocyte count in Wistar rat at 10 mg/kg administered via oral gavage measured after 72 hrs; assay type: functional; set-up: scale not given: the % may be the effect or the level left; summary of the method: as §1
[16] = tested on: Rattus norvegicus; test: Decrease in peripheral blood lymphocyte count in Wistar rat at 10 mg/kg administered via oral gavage measured after 96 hrs; assay type: functional; set-up: scale not given: the % may be the effect or the level left; summary of the method: as §1
[17] = tested on: Rattus norvegicus; test: Decrease in peripheral blood lymphocyte count in Wistar rat at 10 mg/kg administered via oral gavage measured after 144 hrs; assay type: functional; set-up: scale not given: the % may be the effect or the level left; summary of the method: as §1
[18] = Plasma concentration in Wistar rat at 10 mg/kg administered via oral gavage measured after 96 hrs by LC-MS/MS analysis; assay type: ADME, organism-based; summary of the method: as §3
[19] = Plasma concentration in Wistar rat at 10 mg/kg administered via oral gavage measured after 144 hrs by LC-MS/MS analysis; assay type: ADME, organism-based; summary of the method: as §3

| EC50 [3] | EC50 [4] | concentration at 72 h [8] | concentration at 24 h [9] | concentration at 6 h [10] | concentration at 3 h [12] | half-life [13] | concentration at 96 h [18] | concentration at 144 h [19] | Structure (SMILES) | Activity [1] | Activity [2] | Time [5] | Activity [6] | Activity [7] | Ratio [11] | Ratio [14] | Activity [15] | Activity [16] | Activity [17] |
| --- | --- | --- | --- | --- | --- | --- | --- | --- | --- | --- | --- | --- | --- | --- | --- | --- | --- | --- | --- |
| 27 nM | 0.3 nM | – | – | – | – | – | – | – | CCc1cc(-c2noc(-c3cc(CC(C)C)nc(OC)c3)n2)cc(C)c1OC[C@@H](O)CNC(=O)CO | 59% | 57% | 48 h | 66% | 59% | – | – | – | – | – |
| 190 nM | 1 nM | 67 nM | 790 nM | 2040 nM | 2200 nM | 13 h | – | – | CCc1cc(-c2noc(-c3cc(C)nc(OC4CCCC4)c3)n2)cc(C)c1OC[C@@H](O)CNC(=O)CO | – | 69% | 24 h | 74% | 66% | 0.12 | 7.5 | 43% | – | – |
| 71 nM | – | – | 1070 nM | 1860 nM | 2050 nM | 18 h | 68 nM | 12 nM | CCc1cc(-c2noc(-c3cc(OC)nc(C4CCCC4)c3)n2)cc(C)c1OC[C@@H](O)CNC(=O)CO | – | 62% | 24 h | 70% | 65% | 0.09 | 2.3 | – | 50% | 20% |
